Sampled rows, rich in hits. Any-hit rate of the full collection: about 0.68%.
TNAP act hiacc = TNAP activators at high phosphate acceptor level, primary screen, biochemical, luminescence, uHTS; Alkaline phosphatase, tissue-nonspecific isozyme (Homo sapiens), P05186; purified TNAP, CDP-star luminescence, 1 M DEA, 30 min; hits give high values; 0 = EDTA background, 1 = DMSO-only activity; activation factor at 20 µM; 200,000 tested, under 10 active;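 active means activation factor at least 2 at 20 µM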
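Control set: EDTA negative control, DMSO positive control / Assay system: human TNAP / Quantity: TNAP 1/800 final / Evaluation: TNAP activation factor scaled between EDTA and DMSO control wells / Measured by: luminescent substrate turnover signal / Compound dosing: one dose, 20 µM / Times: 30 min enzyme reaction at room temperature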
HMGR II inh = inhibitors of E. faecalis class II HMGR, primary screen, biochemical, Enterococcus faecalis; HMG-CoA reductase (Enterococcus faecalis, mvaE); inhibition, % at 10 µM; 0.41% of 190,000 active; purified E. faecalis HMGR, NADPH absorbance 340 nm kinetic;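 active means inhibition above a set limit, the median over all tested compounds plus 3 SD, cut at about 9.5% in these data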;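 further: enzyme runs in reverse so mevalonate oxidation gives rising NADPH absorbance; 0% = complete reaction with DMSO and 100% = background rate lacking mevalonate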
TNAP inh noacc = human TNAP enzyme inhibitors, primary screen, biochemical, luminescent, no phosphate acceptor, uHTS. purified TNAP, CDP-star luminescence, 30 min. 0.26% of 200,000 active. AID 1012, 2008. inhibition, % at 20 µM;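 active means tissue-nonspecific alkaline phosphatase inhibition above about 50% at 20 µM in the single-dose screen, limit read from the data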;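 further: 0% = DMSO negative control and 100% = EDTA positive control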
Pf gametocyte = late stage P. falciparum gametocyte viability inhibitors, primary screen, ATP luminescence, HTS | P. falciparum stage V gametocytes, 24 h | inhibition, % at 10.9 µM | 0.065% of 150,000 active;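 active means inhibition above the mean plus 3 SD of compounds within the control limits, set per campaign, cut at about 38% in these data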;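 further: 0% = DMSO wells and 100% = medium only without gametocytes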
TNAP inh hiacc = human TNAP enzyme inhibitors, primary screen, biochemical, luminescent, high phosphate acceptor level, uHTS | Alkaline phosphatase, tissue-nonspecific isozyme (Homo sapiens), P05186 | purified TNAP, CDP-star luminescence, 1 M DEA | inhibition, % at 20 µM | 0.03% of 200,000 active | AID 1135, 2008;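 active means over 50% inhibition of tissue-nonspecific alkaline phosphatase at 20 µM in the single-dose screen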;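 further: plate controls were DMSO wells for no effect and EDTA-quenched wells as full inhibition for full effect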
Furin inh = human furin inhibitors, primary screen, biochemical, fluorescence intensity. 0.061% of 220,000 active. purified furin, fluorogenic substrate cleavage. inhibition, % at 20 µM or 30 µM. P09958. AID 463115, 2010; in the data active means inhibition above about 25%
Target sequence (P09958 108-714 limits assumed): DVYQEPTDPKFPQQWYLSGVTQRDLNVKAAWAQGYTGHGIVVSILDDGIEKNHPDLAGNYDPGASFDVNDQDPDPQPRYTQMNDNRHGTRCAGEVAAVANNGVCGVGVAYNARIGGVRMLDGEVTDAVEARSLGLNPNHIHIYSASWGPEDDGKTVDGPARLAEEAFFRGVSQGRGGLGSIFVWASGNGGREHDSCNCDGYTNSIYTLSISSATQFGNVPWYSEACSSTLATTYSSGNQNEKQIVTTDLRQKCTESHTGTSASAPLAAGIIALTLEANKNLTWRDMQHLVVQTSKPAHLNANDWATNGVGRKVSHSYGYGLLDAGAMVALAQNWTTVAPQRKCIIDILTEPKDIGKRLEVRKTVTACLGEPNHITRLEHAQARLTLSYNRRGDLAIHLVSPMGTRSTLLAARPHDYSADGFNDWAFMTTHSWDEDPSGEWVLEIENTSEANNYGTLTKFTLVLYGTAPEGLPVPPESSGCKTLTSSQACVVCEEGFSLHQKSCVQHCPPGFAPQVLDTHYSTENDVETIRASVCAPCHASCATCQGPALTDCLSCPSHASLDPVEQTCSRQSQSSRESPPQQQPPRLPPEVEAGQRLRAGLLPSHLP
Numbers without * were called inactive; nt = no result shown.

SMILES	TNAP act hiacc	HMGR II inh	TNAP inh noacc	Pf gametocyte	TNAP inh hiacc	Furin inh
O=C(NCc1cccc(Br)c1)C1CC(c2ccccc2[N+](=O)[O-])=NO1 (centres undefined)	nt	nt	nt	-4	nt	nt
COc1ccc(-c2[nH]ncc2CN2CCCCCCC2)c(OC)c1	1.1	0	-2	-16	-9	-18
COc1ccc(Sc2nc3ccccc3n3c(C(F)(F)F)nnc23)cc1	1	0	-4	-11	-1	-22
Cc1nn(-c2ccccc2)c(C)c1/C=N/NC(=O)c1cc(-c2ccc(Br)s2)[nH]n1	1	-1	44	-4	2	-26
O=C(c1ccco1)N1CCN(C2CC(=O)N(c3ccc4c(c3)OCO4)C2=O)CC1 (centres undefined)	1	0	-3	-33	-4	31*
COc1cccc(C(=O)CN(C(=O)c2ccc(Cl)c(Cl)c2)N2C(=O)C3CCCCC3C2=O)c1 (centres undefined)	1	-4	1	-10	-3	-7
CC(C)Cc1cc(C(=O)N2CCC(N3CCC(C(=O)N4CCCC4)CC3)CC2)n[nH]1	1.1	7	87*	-12	-6	-18
CCN(CC(=O)Nc1ccc(C(=O)OC)cc1)Cc1ccccc1	1	-2	-9	3	-3	-32
CCOc1ccc(CN2CCN(Cc3cc4ccccc4[nH]3)CC2CCO)cc1 (centres undefined)	1	14*	0	nt	3	-17
CC(C)(C)NC(=O)c1cc(-c2ccccc2)n[nH]1	1	5	92*	nt	0	-12
Cn1c(=O)c2c(ncn2CC(=O)OCC(=O)Nc2ccccc2)n(C)c1=O	1.1	10*	-17	-4	-6	-7
CC(C)OC(=O)NC(C)(C)COC(=O)Nc1cccc(Cl)c1	1	16*	-6	-24	-2	-29
O=C(Nc1ccc(S(=O)(=O)Nc2ccccc2)cc1)C1COc2ccccc2O1 (centres undefined)	1	15*	0	nt	4	-10
CCOc1ccc(C2C(C(=O)/C=C/c3ccco3)=C(O)C(=O)N2CCN2CCOCC2)cc1OC (centres undefined)	1	-3	6	-27	2	-20
Fc1ccccc1C1c2[nH]c3ccccc3c2CCN1Cc1ccoc1 (centres undefined)	1	-2	-8	5	-5	-35
Cc1ccnc(OC(C(=O)O)C(OCc2ccccc2)(c2ccccc2)c2ccc(C(F)(F)F)cc2)n1 (centres undefined)	nt	nt	nt	-8	nt	nt
COc1ccc(CNC(=O)C(NC(C)=O)C(=O)Nc2ccc(C(C)C)cc2)cc1 (centres undefined)	1.1	12*	-37	-5	-6	-12
COc1ccc(OC)c(NC(=O)NNC(=O)CCCOc2ccc(Cl)cc2C)c1	1.1	16*	-8	-1	-7	-17
CC1CCC(C(=O)NC(C(=O)NCc2cccnc2)C(C)C)CC1 (centres undefined)	1	-6	-7	nt	1	-18
CC1(C)Cc2nc3sc4c(N(CCO)CCO)ncnc4c3cc2CO1	1	1	-8	27	0	-25
COc1cccc(-c2nnc(NC(=O)c3ccc(S(=O)(=O)N4CC(C)OC(C)C4)cc3)o2)c1 (centres undefined)	1	2	-10	nt	-5	-24
COc1ccc(N2CC(C(=O)Nc3nnc(SCc4ccccn4)s3)CC2=O)cc1 (centres undefined)	1	-1	-7	11	-3	-23
CC1=Nn2c(nnc2-c2cc(-c3ccccc3)n[nH]2)SC1	1	1	51*	-7	-1	-15
C=CCOc1c(Br)cc(CNc2ccc(NC(=O)C(C)C)c(OC)c2)cc1OCC	1	2	-5	2	3	-16
O=C1C2C3C=CC(C3)C2C(=O)N1c1cccc(N2C(=O)C3C4C=CC(C4)C3C2=O)n1 (centres undefined)	1	-4	-8	0	-3	-27
SMILES	TNAP act hiacc	HMGR II inh	TNAP inh noacc	Pf gametocyte	TNAP inh hiacc	Furin inh
Cc1cc(C)c2nc(SCC(=O)NNC(=O)c3ccco3)c(C)cc2c1	1.1	-5	-1	-3	-6	-7
CN(CCc1cn[nH]c1)Cc1nc(Cc2ccccc2)no1	1	2	-5	nt	-2	-19
COc1ccc(CCN(C)CCCN2CC(c3ccccc3)CC2=O)cc1OC (centres undefined)	1	-7	-9	42*	-4	-35
CCN(CC)c1ccc(N2C(=O)CSC2=S)cc1	0.9	2	57*	2	10	-26
CCn1c(-c2ccc(Cl)cc2)n[nH]c1=S	1	-1	30	-8	-5	-17
CCOC(=O)c1cc(CC)sc1/N=C/C1=C(O)CCCC1=O	1	-2	16	2	-4	37*
O=C1NC(=O)/C(=C/C(=O)N2CCOCC2)S1	1	13*	-5	-3	-2	-19
Cc1cc(/C=C2/SC(=O)NC2=O)c(C)n1-c1ccc(N2CCOCC2)cc1	1	-3	7	-8	0	-10
CC(NC(=O)c1ccccc1NC(=O)CSc1nnnn1C)c1ccccc1 (centres undefined)	1	-8	-14	-14	-4	-16
CCN(CC)c1ccc(/C=C2\CCC(/C=C(\C#N)C(=O)Nc3ccccc3F)=C2N2CCOCC2)cc1	0.5	2	53*	13	47	-13
CC1=NN(c2nc(-c3ccc(C)cc3)cs2)C(=O)C1N=Nc1ccc(C(N)=O)cc1 (centres undefined)	0.8	-6	4	-20	23	-20
CCC(C)(C)C(=O)Nc1cc([N+](=O)[O-])ccc1F	1	12*	-24	15	-2	-15
O=C(O)c1cc(-c2cccs2)[nH]n1	1.1	-6	83*	17	-7	-12
CCCC(=O)NCCCc1nc2ccccc2n1C(C)C	1.1	-1	-8	nt	-7	3
COc1ccc(-c2[nH]ncc2CN2CCC(OCc3ccccc3)CC2)c(F)c1	1.1	1	45	-31	-6	-18
COc1ccc(C(=O)Nc2n[nH]c(-c3ccncc3)n2)cc1	1	3	92*	nt	2	-19
CCOC(=O)c1cc(-c2ccc3c(c2)OCCO3)n[nH]1	1	-7	84*	3	-3	-22
O=C(Nc1ccc(N2CCOCC2)c(Cl)c1)c1ccc([N+](=O)[O-])o1	1	26*	0	5	1	-9
CCOC(=O)c1nn(-c2ccccc2F)c(C)c1C(C)=O	1	9.8*	-10	nt	-3	-23

High-throughput results deposited in PubChem BioAssay by several laboratories.
